{"data": "Assay results pooled from the literature", "target": "Megakaryocyte-associated tyrosine-protein kinase (MATK, Homo sapiens, UniProt P42679)", "One construct used (P42679 1-507)": "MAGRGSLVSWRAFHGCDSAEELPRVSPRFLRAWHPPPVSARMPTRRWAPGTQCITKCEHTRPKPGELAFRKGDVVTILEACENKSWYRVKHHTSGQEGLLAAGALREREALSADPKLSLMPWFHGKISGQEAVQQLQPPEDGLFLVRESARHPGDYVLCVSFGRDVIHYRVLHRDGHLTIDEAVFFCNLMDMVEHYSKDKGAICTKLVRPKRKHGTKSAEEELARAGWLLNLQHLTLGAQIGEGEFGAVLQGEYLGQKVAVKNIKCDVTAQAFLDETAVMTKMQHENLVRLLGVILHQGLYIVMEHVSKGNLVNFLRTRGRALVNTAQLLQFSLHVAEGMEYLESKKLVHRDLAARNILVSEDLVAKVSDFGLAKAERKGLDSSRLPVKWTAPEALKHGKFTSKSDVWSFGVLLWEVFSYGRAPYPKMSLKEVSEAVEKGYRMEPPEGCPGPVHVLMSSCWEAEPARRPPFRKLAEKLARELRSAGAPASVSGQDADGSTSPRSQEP", "note": "Compare with care: the assays were run in different laboratories."}
{"Structure (SMILES)": "O=C1NC(=O)c2cc(Nc3ccc(F)cc3)c(Nc3ccc(F)cc3)cc21", "read-out": "cell-free assay", "tested at": "0.5 µM", "measurement": "remaining signal", "value": "93.5%"}
{"Structure (SMILES)": "CNC(=O)c1ccc(Nc2ncc(C(F)(F)F)c(NCc3nccnc3N(C)S(C)(=O)=O)n2)cc1", "read-out": "cell-free assay", "method": "competition with immobilised ligand", "tested at": "0.1 µM", "measurement": "remaining binding", "value": "37%"}
{"Structure (SMILES)": "Cc1ccc(C(=O)Nc2ccc(CN3CCN(C)CC3)c(C(F)(F)F)c2)cc1C#Cc1cnc2cccnn12", "read-out": "enzyme activity", "action": "inhibitor", "tested at": "23.5 nM", "measurement": "remaining activity", "value": "52%"}
{"Structure (SMILES)": "O=C(Nc1cnn(-c2csc(C(=O)NC3COC3)c2)c1)Nc1ccccc1Cl", "read-out": "enzyme activity", "action": "inhibitor", "tested at": "5 µM", "measurement": "remaining activity", "value": "99.7%"}
{"Structure (SMILES)": "CCCS(=O)(=O)Nc1ccc(F)c(C(=O)c2c[nH]c3ncc(-c4ccc(Cl)cc4)cc23)c1F", "read-out": "enzyme activity", "action": "inhibitor", "tested at": "1 µM", "measurement": "inhibition", "value": "< 20%"}
{"Structure (SMILES)": "CN(C(=O)c1ccccc1)c1cc(N(C)c2ccc3c(c2)CCc2ccc(C(=O)NCCN4CCOCC4)cc2C3=O)ccc1F", "read-out": "cell-free assay", "method": "competition with immobilised ligand", "tested at": "1 µM", "measurement": "remaining binding", "value": "84%"}
{"Structure (SMILES)": "N#CCCc1ccc2c(c1)-c1[nH]c3ccc([N+](=O)[O-])cc3c1CC(=O)N2", "read-out": "cell-free assay", "tested at": "0.5 µM", "measurement": "remaining signal", "value": "101%"}
{"Structure (SMILES)": "O=C(O)[C@@H]1[C@@H](Cn2nnc3ccccc3c2=O)CC[C@H]1C(=O)c1ccc(OCCC2CCOCC2)cc1", "read-out": "cell-free assay", "method": "competition with immobilised ligand", "tested at": "1 µM", "measurement": "remaining binding", "value": "95%"}
{"Structure (SMILES)": "COc1cc2ncnc(Nc3ccc(Oc4ccccc4)c(C)c3C)c2cc1OC", "read-out": "enzyme activity", "action": "inhibitor", "tested at": "1 µM", "measurement": "inhibition", "value": "-2%"}
{"Structure (SMILES)": "Cc1cnn2ncc(-c3ccnc(N(C)C)n3)c2c1", "read-out": "binding", "tested at": "1 µM", "measurement": "remaining binding", "value": "100%"}
{"Structure (SMILES)": "CC(C)(C)c1nc2c(s1)c1nc(N)ncc1c1ccc(NS(=O)(=O)c3c(F)cccc3F)c(F)c12", "read-out": "enzyme activity", "action": "inhibitor", "method": "radiometric", "tested at": "1 µM", "measurement": "remaining activity", "value": "101%"}
{"Structure (SMILES)": "Nc1ncnc2occ(-c3ccc(NC(=O)Nc4cc(C(F)(F)F)ccc4F)cc3)c12", "read-out": "cell-free assay", "action": "inhibitor", "tested at": "20 µM", "measurement": "remaining signal", "value": "13%"}
